According to ChEMBL document CHEMBL4706740, “Structure-Activity Study of Nitazoxanide Derivatives as Novel STAT3 Pathway Inhibitors” (ACS Med Chem Lett, 2021):
Activity calls are given as the source filed them. The rule behind the calls is not given here.

Columns and labels:
[1] = Cmax in Sprague-Dawley rat at 25 mg/kg, IG; type: ADME, organism-based; design: route […], dose 25 mg/kg; details: in vivo, po
In short: (§1)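 Rats, n = 3 per group, received a single dose either intragastrically (25 mg/kg) or intravenously (5 mg/kg). Plasma concentration–time curves were used to derive t1/2α, t1/2β, Vd/F, CL/F, AUC0–∞, Tmax and Cmax. Absolute oral bioavailability was calculated from the ig and iv data.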

[2] = target: Signal transducer and activator of transcription 3 (Homo sapiens) (UniProt P40763); test: Inhibition of STAT3 in human HeLa cells assessed as decrease in phosphorylation of STAT3 at Tyr705 upto 80 uM measured 15 to 120 mins by Western blot analysis; type: cell-based; details: dose microM <=80, time lower […], time upper […]
In short: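 Time course in HeLa cells given 80 μM compound, sampled from 15 min onward through multiple hours; parallel runs at 20 and 40 μM. Total cell lysates Western blotted for p-STAT3 (Tyr705), p-STAT3 (Ser727) and total STAT3.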

[3] = system: HeLa; test: Induction of apoptosis in human HeLa cells assessed as late apoptotic cells at 20 uM incubated for 24 hrs by Annexin V-FITC/PI staining based flow cytometry (reference value: 4.7%); type: functional
[4] = target: Signal transducer and activator of transcription 3 (Homo sapiens) (UniProt P40763); test: Inhibition of STAT3 in human HeLa cells assessed as decrease in phosphorylation of STAT3 at Tyr705 after 1 hrs by Western blot analysis; type: cell-based; details: dose microM <=80, time 1.0 hrs
In short: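 HeLa cells were treated with graded doses for 1 h or 24 h. Total cell lysates were immunoblotted with specific antibodies against p-STAT3 (Tyr705), p-STAT3 (Ser727) and total STAT3.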

[5] = system: HL-60; test: Antiproliferative activity against human HL60 cells assessed as cell growth inhibition measured after 48 hrs by MTT assay; type: functional, cell-based; details: HL-60, 48 h
[6] = system: HeLa; test: Induction of cell cycle arrest in human HeLa cells assessed as accumulation at G0/G1 phase at 20 uM measured after 24 hrs by flow cytometry analysis (reference value: 54.16%); type: functional
[7] = system: HeLa; test: Induction of apoptosis in human HeLa cells assessed as viable cells at 10 uM incubated for 24 hrs by Annexin V-FITC/PI staining based flow cytometry (reference value: 92.45%); type: functional; details: read-out: Activity
[8] = Cytotoxicity against human HEK 293T cells assessed as cell growth inhibition at 50 uM measured after 48 hrs by MTT assay; type: cell-based
[9] = system: HeLa; test: Effect on Jak2 level in human Hela cells upto 80 uM after 24 hrs by Western blot analysis; type: functional, cell-based; details: dose microM <=80, time […]
[10] = system: HeLa; test: Cytotoxicity against human HeLa cells assessed as inhibition of cell viability measured after 48 hrs by MTT assay; type: functional, cell-based
In short: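 Growth was read by MTT assay and IC50 taken from dose–response curves. Values are averages of three independent experiments.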

[11] = system: HeLa; test: Effect on Src level in human Hela cells upto 80 uM after 24 hrs by Western blot analysis; type: functional, cell-based; details: dose microM <=80, time […]
[12] = system: HT-29; test: Antiproliferative activity against human HT29 cells assessed as cell growth inhibition measured after 48 hrs by MTT assay; type: functional, cell-based; details: HT-29, 48 h
[13] = system: HeLa; test: Induction of cell cycle arrest in human HeLa cells assessed as accumulation at G2/M phase at 10 uM measured after 24 hrs by flow cytometry analysis (reference value: 11.81%); type: functional
[14] = target: Signal transducer and activator of transcription 3 (Homo sapiens) (UniProt P40763); test: Inhibition of STAT3 in human HeLa cells assessed as decrease in phosphorylation of STAT3 at Tyr705 cells pretreated with Na3VO4 phosphatase inhibitor measured at 80 uM incubated for 1 hr by Western blot analysis; type: cell-based
In short: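 HeLa cells pretreated 15 min with 25 μM Na3VO4 (phosphatase inhibitor) before compound exposure. p-STAT3 (Tyr705) assessed by Western blot of total cell lysates with specific antibodies and compared with cells not given Na3VO4.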

[15] = target: Signal transducer and activator of transcription 3 (Homo sapiens) (UniProt P40763); test: Inhibition of STAT3 transcriptional activity in human HeLa cells assessed as downregulation of cyclin D1 expression upto 80 uM after 24 hrs by western blot analysis; type: cell-based; details: dose microM <=80, time […]
In short: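 HeLa cells treated 24 h with a concentration series. Total cell lysates probed by Western blot with specific antibodies for the STAT3 target gene products cyclin D1, c-Myc and survivin.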

[16] = Cmax in Sprague-Dawley rat at 5 mg/kg, iv; type: ADME, organism-based; design: route intravenous, dose 5 mg/kg; details: in vivo; in short: as §1
[17] = system: HeLa; test: Induction of cell cycle arrest in human HeLa cells assessed as accumulation at G0/G1 phase at 10 uM measured after 24 hrs by flow cytometry analysis (reference value: 54.16%); type: functional
[18] = system: HeLa; test: Induction of cell cycle arrest in human HeLa cells assessed as accumulation at S phase at 20 uM measured after 24 hrs by flow cytometry analysis (reference value: 34.04%); type: functional
[19] = Antiproliferative activity against human A375 cells assessed as cell growth inhibition measured after 48 hrs by MTT assay; type: functional, cell-based; details: A-375, 48 h
[20] = system: HeLa; test: Induction of apoptosis in human HeLa cells assessed as viable cells at 20 uM incubated for 24 hrs by Annexin V-FITC/PI staining based flow cytometry (reference value: 92.45%); type: functional; details: read-out: Activity
[21] = Cytotoxicity against human HEK-Blue IL-6 cells assessed as cell death at > 10 uM; type: cell-based
[22] = Tmax in Sprague-Dawley rat at 25 mg/kg, IG; type: ADME, organism-based; details: in vivo, po
[23] = system: HeLa; test: Induction of apoptosis in human HeLa cells assessed as late apoptotic cells at 10 uM incubated for 24 hrs by Annexin V-FITC/PI staining based flow cytometry (reference value: 4.7%); type: functional
[24] = Elimination Half life in Sprague-Dawley rat at 25 mg/kg, IG; type: ADME, organism-based; details: in vivo, po, read-out: beta t1/2 (converted); in short: as §1
[25] = system: HeLa; test: Induction of apoptosis in human HeLa cells assessed as necrotic cells at 10 uM incubated for 24 hrs by Annexin V-FITC/PI staining based flow cytometry (reference value: 0.02%); type: functional

Chain of Signal transducer and activator of transcription 3 (Homo sapiens) (P40763 whole entry): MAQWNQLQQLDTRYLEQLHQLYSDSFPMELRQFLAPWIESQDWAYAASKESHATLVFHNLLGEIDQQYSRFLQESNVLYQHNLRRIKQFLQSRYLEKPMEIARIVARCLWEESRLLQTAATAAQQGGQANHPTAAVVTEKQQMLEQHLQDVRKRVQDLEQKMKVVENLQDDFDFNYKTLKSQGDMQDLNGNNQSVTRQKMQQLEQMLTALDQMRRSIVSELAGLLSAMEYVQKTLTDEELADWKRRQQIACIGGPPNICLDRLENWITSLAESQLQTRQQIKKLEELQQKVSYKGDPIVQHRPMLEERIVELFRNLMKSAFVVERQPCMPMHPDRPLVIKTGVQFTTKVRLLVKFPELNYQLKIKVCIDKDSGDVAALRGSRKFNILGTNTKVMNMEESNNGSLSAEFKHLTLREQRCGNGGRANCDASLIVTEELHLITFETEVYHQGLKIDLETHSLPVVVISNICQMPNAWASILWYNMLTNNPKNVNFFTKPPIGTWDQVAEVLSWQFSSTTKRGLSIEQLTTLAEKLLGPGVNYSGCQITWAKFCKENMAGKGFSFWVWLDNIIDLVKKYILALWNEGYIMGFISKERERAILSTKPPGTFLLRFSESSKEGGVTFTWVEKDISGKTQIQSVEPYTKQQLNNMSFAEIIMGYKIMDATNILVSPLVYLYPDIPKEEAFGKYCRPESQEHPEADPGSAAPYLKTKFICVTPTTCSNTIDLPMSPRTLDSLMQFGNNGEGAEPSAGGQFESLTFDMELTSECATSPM

CC(=O)Oc1ccccc1C(=O)Nc1ncc([N+](=O)[O-])s1 [NITAZOXANIDE]
Cmax [1]: 1000 ng/mL | inhibition [2]: inactive | Activity [3]: 11.4% | inhibition [4]: Dose-dependent effect | IC50 [5]: 20.1 µM | Activity [6]: 69.88% | viability at 10 µM [7]: 92.3% | inhibition at 48 h, 50 µM [8]: 24.4% | Activity [9]: inactive | IC50 [10]: 35 µM | Activity [11]: inactive | IC50 [12]: > 50 µM | Activity [13]: 9.59% | inhibition [14]: Active | inhibition [15]: Dose-dependent effect | Cmax [16]: 2800 ng/mL | Activity [17]: 61.96% | Activity [18]: 21.84% | IC50 [19]: 31.8 µM | viability at 20 µM [20]: 84.1% | Activity [21]: Non-Toxic | Tmax [22]: 2 h | Activity [23]: 5.32% | half-life [24]: 0.8 h | Activity [25]: 0.02%
